Screening data as filed in PubChem.
An excerpt weighted towards active compounds, which were near 1.7% of everything screened.
HNF4A DNA FP – change in binding of human HNF4A to DNA, primary screen, biochemical, fluorescence polarization, FITC-DNA; Hepatocyte nuclear factor 4-alpha (Homo sapiens), P41235; 1 h; activity change, % at 10 µM; hit rate 0.3% among 360,000; in the data active = activity change above about 30%, passing the limit was not always enough
IDE cell activ – human IDE activators in live cells, primary screen, fluorescence polarization, HEK cells, FAbeta-B substrate; activation, % at 5.96 µM; AID 493087, 2011; hit rate 0.073% among 340,000; FAbeta-B cleavage; 0% vehicle, 100% cell-free pure enzyme wells;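 active = activation above the mean of all tested compounds plus 3 SD, set per screening campaign, cut at about 17% in these data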
IDE inh – human IDE inhibitors in live cells, primary screen, fluorescence polarization, HEK cells, FAbetaB substrate; FAbetaB cleavage; AID 434962, 2010; inhibition, % at 5.59 µM; hit rate 0.41% among 320,000;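 active = percent inhibition above the average of all tested compounds plus 3 SD, set per screening campaign, cut at about 16% in these data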;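 note: IDE supplied by intact live HEK cells; FP after avidin binding of uncleaved biotin substrate so inhibition keeps polarization high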
TPT1 inhibitor – Candida albicans TPT1 enzyme inhibitors, primary screen, biochemical, fluorescence polarization. tRNA 2'-phosphotransferase TPT1 (Candida albicans SC5314). inhibition, % at 5 µM. recombinant caTPT1, FP RNA substrate dephosphorylation. hit rate 0.81% among 300,000;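 active = inhibition above the mean of all tested compounds plus 3 SD, set per screening campaign, cut at about 24% in these data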
CSN inh – inhibitors of CSN-mediated cullin deneddylation, primary screen, biochemical, fluorescence polarization, uHTS | COP9 signalosome complex subunit 5 (Homo sapiens), Q92905 | Purified CSN, SCF-Nedd8-OG deneddylation | inhibition, % at 12.5 µM | hit rate 0.38% among 360,000;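 active = pattern-corrected inhibition above about 35%, with an unprinted fluorescence ratio check between 0.5 and 1.5, limit read from the data, passing the limit was not always enough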
Target sequence (Q92905 whole entry, looked up, one chain of several): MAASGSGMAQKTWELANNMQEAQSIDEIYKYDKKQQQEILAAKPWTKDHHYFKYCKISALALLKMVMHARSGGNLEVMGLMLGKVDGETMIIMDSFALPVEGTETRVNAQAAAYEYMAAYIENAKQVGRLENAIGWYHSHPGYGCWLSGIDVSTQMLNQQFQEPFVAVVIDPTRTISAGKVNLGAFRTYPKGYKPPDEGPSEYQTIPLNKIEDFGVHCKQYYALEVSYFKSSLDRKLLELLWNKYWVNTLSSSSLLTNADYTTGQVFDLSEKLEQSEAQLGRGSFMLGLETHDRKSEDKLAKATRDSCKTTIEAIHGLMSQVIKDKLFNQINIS
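Material: human Csn5 produced in HEK293T cells; Input: enzyme 0.24 nM; Reagent: SCFSkp2-Nedd8OG substrate at 10 nM final; Dosing: 12.5 µM compound; Incubation: 90 min reaction at room temperature; Detection: fluorescence polarization of the substrate; Evaluation: % inhibition of substrate cleavage by Csn5; Control set: substrate-only high control, full reaction low control.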
Rpn11 inh – Rpn11 (PSMD14) deubiquitinase inhibitors, primary screen, biochemical, fluorescence polarization, uHTS | human 26S proteasome, Ub4-pepOG fluorescence polarization; 20S core pre-blocked with epoxomicin | inhibition, % at 20 µM | 26S proteasome non-ATPase regulatory subunit 14 (Homo sapiens), O00487 | hit rate 0.59% among 360,000;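 active = inhibition at 20 µM, scaled to each plate's controls, above about 33%, limit read from the data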
Rpn11 confirm – Rpn11 (PSMD14) deubiquitinase inhibitors, confirmation, biochemical, fluorescence polarization, single concentration; shares compounds with Rpn11 inh; purified human 26S proteasome, Ub4-pepOG fluorescence polarization; proteasome pretreated with epoxomicin; inhibition, % at 20 µM; hit rate 29% among 1,900; AID 602318, 2012
MMP-2 inh – MMP-2 enzyme inhibition, confirmation, counter-screen for RPN11 inhibitor project, biochemical, fluorescence, single concentration; hit rate 4% among 1,900; AID 602330, 2012; shares compounds with Rpn11 inh; recombinant MMP-2, FRET peptide cleavage fluorescence; inhibition, % at 20 µM;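 note: human MMP-2 activated beforehand with APMA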
Thrombin inh – bovine thrombin protease inhibition, confirmation, counter-screen for Rpn11 inhibitor project, biochemical, fluorescence polarization, single concentration; hit rate 13% among 1,900; inhibition, % at 20 µM; shares compounds with Rpn11 inh; bovine thrombin cleavage of Ub4-pepOG; AID 602333, 2012;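 active = mean inhibition at least 40% at 20 µM, or signal 3 deviations below plate average, so some actives read negative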
A number is an active result; . = inactive; / = not tested or not shown. Cut-off read from the data, not from the text of the source, unless noted: active = inhibition above about 40%; inactive = the rest.

SMILES	HNF4A DNA FP	IDE cell activ	IDE inh	TPT1 inhibitor	CSN inh	Rpn11 inh	Rpn11 confirm	MMP-2 inh	Thrombin inh
CCOc1cc(OCC)cc(C(=O)N2CCC[C@H]2C(=O)N2CCC[C@H]2C(=O)N[C@H](C)c2ccccc2)c1	.	/	/	/	.	/	/	/	/
Cc1cc(C)n2nc(Sc3ncccc3[N+](=O)[O-])nc2n1	.	/	.	.	.	43	.	.	.
CC(=NNC(=O)CCC(=O)Nc1ccccc1Cl)c1ccco1	.	.	.	/	.	.	/	/	/
COc1ccc(-n2cc(-c3ccc(OC(F)F)cc3)[n+]3c2CCCCC3)cc1	.	.	.	.	.	.	/	/	/
Cc1nc(NC(=O)/C=C/c2ccccc2)sc1C(=O)Nc1ccccc1Cl	.	.	.	.	.	40	.	.	.
CN(C)N(C(=O)c1cc(-c2cccs2)nn1-c1ccccc1)C1CCS(=O)(=O)C1 (stereo not given)	.	.	.	/	.	.	/	/	/
COc1ccccc1N(C)c1cc2c(c3c1ccn3C)C1CCC2O1 (stereo not given)	.	/	/	/	.	42	.	.	.
C/C(C/C(C)=C1/SC(=S)NC1=O)=C1\SC(=S)NC1=O	.	.	/	/	.	76	41	.	.
Fc1ccccc1NC(=S)NN(Cc1ccccc1)c1ccccc1	38	.	.	.	.	111	.	46	.
COc1ccc2oc(C(=O)Nc3nc(-c4ccccn4)cs3)c(C)c2c1	.	.	.	.	.	42	52	.	.
COc1ccc2cc(-c3csc(-c4cccnc4)n3)ccc2c1	.	.	.	.	.	65	.	.	.
C=CC[C@@H](CC(=O)N[C@H](CO)Cc1ccccc1)C(=O)N[C@H](COC(=O)[C@H](CC=C)CC(=O)OC(C)(C)C)Cc1c[nH]c2ccccc12	.	.	/	/	.	.	/	/	/
O=c1c2c(nc3nc(NCc4cccc(Cl)c4)[nH]n13)CCC2	.	/	.	.	.	.	/	/	/
O=C(Nc1ccc(N2CCCC2)cc1)c1cc2ccccc2o1	.	.	.	.	.	69	.	.	.
CC(=O)Oc1cccc(/C=C2\C=C(c3ccc(C)cc3)OC2=O)c1	.	.	.	.	.	.	/	/	/
CC(C)c1nc2sc(C(=O)O)c(N)c2c2c1CCCC2	.	.	.	.	.	.	/	/	/
CCOc1ccc(C(=O)N/N=C/c2cc(Cl)ccc2[N+](=O)[O-])cc1	.	.	.	.	.	59	41	.	.
Cc1nn(-c2ccccc2)c(N2CCCC2)c1/C=C1\N=C(c2ccc(F)cc2)OC1=O	.	.	.	.	.	81	.	.	.
O=c1ccc(NS(=O)(=O)c2ccccc2)cn1Cc1ccc(Cl)c(Cl)c1	.	.	.	.	.	36	.	.	.
O=C(Cc1ccc(Cl)c(Cl)c1)Nc1ccc(S(=O)(=O)Nc2ncccn2)cc1	.	.	.	.	.	.	/	/	/
CCC1CCCCN1S(=O)(=O)c1ccc(NC(=O)c2nc(S(C)(=O)=O)ncc2Cl)cc1 (stereo not given)	.	.	.	.	.	.	/	/	/
